Calls of active or inactive are those of the source. The rule behind the calls is not given here.
What was measured:
[1] = molecular target: T1, Quinolone resistance protein NorA (Staphylococcus aureus) (UniProt P0A0J7); assay: Inhibition of norA-mediated ethidium bromide efflux in methicillin-resistant Staphylococcus aureus SA-1199B at 2.5 ug/ml by spectrofluorometric analysis
T1 sequence (whole entry): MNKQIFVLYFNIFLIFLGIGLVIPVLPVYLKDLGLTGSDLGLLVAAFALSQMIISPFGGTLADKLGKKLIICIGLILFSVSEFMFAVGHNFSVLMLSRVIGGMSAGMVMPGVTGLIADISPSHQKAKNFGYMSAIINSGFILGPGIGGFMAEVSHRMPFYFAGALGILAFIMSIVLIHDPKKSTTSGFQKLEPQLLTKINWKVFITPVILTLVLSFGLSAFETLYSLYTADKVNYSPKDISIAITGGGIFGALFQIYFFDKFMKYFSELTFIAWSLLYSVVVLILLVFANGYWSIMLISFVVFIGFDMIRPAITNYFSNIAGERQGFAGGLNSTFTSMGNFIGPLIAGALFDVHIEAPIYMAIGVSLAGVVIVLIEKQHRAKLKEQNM
Outline: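 Whole-cell efflux assay, strain grown in Mueller Hinton II broth; compounds dissolved in DMSO, 1% DMSO in MHB II as negative control, reserpine as positive control. Background read from a pellet resuspended in clean MHB II. Fluorescence read in duplicate at ex 530 nm / em 600 nm; the mean is reported as percent reduction of efflux versus control.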

[2] = molecular target: T1, Quinolone resistance protein NorA (Staphylococcus aureus); details: ATCC 29213
[3] = molecular target: T1, Quinolone resistance protein NorA (Staphylococcus aureus); assay: Inhibition of norA-mediated ethidium bromide efflux in methicillin-resistant Staphylococcus aureus SA-1199B at 10 ug/ml by spectrofluorometric analysis
Outline: (§1)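 Ethidium bromide efflux from S. aureus cells in MHB II, compounds dissolved in DMSO. Reserpine 20 µg/mL as positive control and 1% DMSO as negative control; background taken from a resuspended pellet in clean medium. Fluorescence read at ex 530/em 600 nm in duplicate; mean given as percent reduction of efflux versus control.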

[4] = molecular target: T2, Quinolone resistance protein NorA (Staphylococcus aureus, UniProt P0A0J7); assay: Inhibition of norA-mediated ethidium bromide efflux in methicillin-resistant Staphylococcus aureus SA-1199B by spectrofluorometric analysis; outline: as §1
T2 sequence (P0A0J7 whole entry): T1 sequence (whole entry)

[5] = molecular target: T1, Quinolone resistance protein NorA (Staphylococcus aureus); assay: Inhibition of norA-mediated ethidium bromide efflux in methicillin-resistant Staphylococcus aureus SA-1199B at 5 ug/ml by spectrofluorometric analysis; outline: as §1
[6] = molecular target: T1, Quinolone resistance protein NorA (Staphylococcus aureus); details: SA-1199B
Escherichia coli = assay: Inhibition of Hoechst 33342 dye in norA-deficient Escherichia coli DH10B expressing pTrc99A at 2 ug/mL by spectrofluorometer analysis; assay type: functional, organism-based; details: K-12 DH10B
Outline: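 Everted membrane vesicles were made from overnight E. coli DH10B carrying pTrcHis2C-norA or control pTrc99A. PMSF (0.1 mM final) was added before French press and DNase (0.1 mg/mL final) to the lysate. Vesicles were diluted to 80 µg protein/mL in 50 mM potassium HEPES, 8.5 mM NaCl, 2 mM MgCl2, pH 7.2. Hoechst 33342 was added, then Mg2+-ATP after the signal stabilised (~30 s). Inhibitor was added at 150–160 s. Fluorescence ex 355/em 457 nm over 300 s.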

Staphylococcus aureus [7] = assay: Antibacterial activity against Staphylococcus aureus ATCC 29213 […] at 0.2 to 25 ug/ml after 20 hrs by microdilution method; assay type: functional, organism-based
Outline: (§2)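 Broth microdilution in Mueller Hinton broth II with an inoculum of 5 × 10⁵ cfu/mL, incubated 20 h at 35 °C. MIC is the lowest concentration with no visible growth. Controls were bacteria with DMSO at up to about 1%, and ciprofloxacin. Run to CLSI/EUCAST guidelines in duplicate or more.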

[8] = molecular target: T1, Quinolone resistance protein NorA (Staphylococcus aureus); assay: Inhibition of norA-mediated ethidium bromide efflux in methicillin-resistant Staphylococcus aureus SA-1199B at 20 ug/ml by spectrofluorometric analysis; outline: as §1
[9] = molecular target: T1, Quinolone resistance protein NorA (Staphylococcus aureus); assay: Inhibition of norA in Staphylococcus aureus SA-1199B overexpressing norA assessed as fold reduction in ciprofloxacin MIC at 12.5 ug/mL by checkerboard assay
Outline: (§3)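 Checkerboard in MHB with twofold serial dilutions: ciprofloxacin 0.05–12.5 µg/mL against inhibitor 0.2–25 µg/mL. Inoculum 5 × 10⁵ cfu/mL, 20 h at 35 °C, visual MIC read-out. Fold reduction of ciprofloxacin MIC recorded at the inhibitor concentration giving it. FIC index is the sum of both drugs' FICs; ≤0.5 counts as synergy.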

[10] = molecular target: T1, Quinolone resistance protein NorA (Staphylococcus aureus); assay: Inhibition of norA in Staphylococcus aureus ATCC 29213 assessed as fold reduction in ciprofloxacin MIC at 12.5 ug/mL by checkerboard assay
Staphylococcus aureus [11] = assay: Antibacterial activity against Staphylococcus aureus SA-1199B overexpressing norA at 0.2 to 25 ug/ml after 20 hrs by microdilution method; assay type: functional, organism-based; outline: as §2
[12] = molecular target: T1, Quinolone resistance protein NorA (Staphylococcus aureus); assay: Inhibition of norA in Staphylococcus aureus SA-1199B overexpressing norA assessed as fold reduction in ciprofloxacin MIC at 25 ug/mL by checkerboard assay
[13] = molecular target: T1, Quinolone resistance protein NorA (Staphylococcus aureus); assay: Inhibition of norA in Staphylococcus aureus ATCC […] assessed as fold reduction in ciprofloxacin MIC at 25 ug/mL by checkerboard assay
Staphylococcus aureus [14] = assay: Antibacterial activity against Staphylococcus aureus ATCC […] at 25 ug/ml after 20 hrs by microdilution method; assay type: functional, organism-based; outline: as §2
[15] = molecular target: T1, Quinolone resistance protein NorA (Staphylococcus aureus); assay: Inhibition of norA in Staphylococcus aureus SA-1199B overexpressing norA assessed as fold reduction in ciprofloxacin MIC at 3.13 ug/mL by checkerboard assay; outline: as §3
Staphylococcus aureus [16] = assay: Antibacterial activity against Staphylococcus aureus SA-1199B overexpressing norA at 25 ug/ml after 20 hrs by microdilution method; assay type: functional, organism-based; outline: as §2
[17] = molecular target: T1, Quinolone resistance protein NorA (Staphylococcus aureus); assay: Inhibition of norA in Staphylococcus aureus SA-1199B overexpressing norA assessed as fold reduction in ciprofloxacin MIC by checkerboard assay
[18] = molecular target: T1, Quinolone resistance protein NorA (Staphylococcus aureus); assay: Inhibition of norA in Staphylococcus aureus SA-1199B overexpressing norA assessed as fold reduction in ciprofloxacin MIC by checkerboard assay; outline: as §3
[19] = molecular target: T1, Quinolone resistance protein NorA (Staphylococcus aureus); assay: Inhibition of norA in Staphylococcus aureus ATCC 29213 overexpressing norA assessed as fold reduction in ciprofloxacin MIC at 3.13 ug/mL by checkerboard assay; outline: as §3

Compound | inhibition [1] | inhibition [3] | IC50 [4] | inhibition [5] | inhibition (Escherichia coli) | Activity (Staphylococcus aureus [7]) | inhibition [8] | Activity (Staphylococcus aureus [11]) | also measured
COC(=O)[C@H]1[C@H]2C[C@@H]3c4[nH]c5cc(OC)ccc5c4CCN3C[C@H]2C[C@@H](OC(=O)c2cc(OC)c(OC)c(OC)c2)[C@@H]1OC [RESERPINE] | 30% | 71.8% | 8.2 µM | 48.1% |  |  |  |  | FICI [2]: 0.25; FICI [6]: 0.25
COc1ccc(OC)c(/C=C/C(=O)c2ccc(O)cc2)c1 | 23.3% | 82.7% | 15 µM | 56.6% | inactive | inactive | 91% | inactive | fractional inhibitory concentration index (FICI) [9]: 0.25; fractional inhibitory concentration index (FICI) [10]: 0.25
CN(C)CCOc1ccc(C(=O)/C=C/c2ccccc2)cc1 | 21.8% | 56.9% | 28.4 µM | 36.1% | inactive | inactive | 83.6% | inactive | fractional inhibitory concentration index (FICI) [12]: > 0.5; fractional inhibitory concentration index (FICI) [13]: > 0.5
CN(C)CCOc1ccc(C(=O)/C=C/c2ccc(F)cc2)cc1 |  |  |  |  | inactive |  |  |  | 
CN(C)CCOc1ccc(C(=O)/C=C/c2ccc(Oc3ccccc3)cc2)cc1 | 43.4% | 97.5% | 9 µM | 68.8% | inactive |  | 99.1% |  | FICI [2]: 0.26; Activity (Staphylococcus aureus [14]): Active; fractional inhibitory concentration index (FICI) [15]: 0.38; Activity (Staphylococcus aureus [16]): Active
COc1cc(/C=C/C(=O)c2cccc(OC(=O)c3ccccc3)c2)cc(OC)c1 |  |  |  |  | inactive |  |  |  | 
C[C@@H]1O[C@@H](Oc2c(-c3ccc(O)cc3)oc3cc(O)cc(O)c3c2=O)[C@H](OC(=O)/C=C/c2ccc(O)cc2)[C@H](O)[C@H]1OC(=O)/C=C/c1ccc(O)cc1 |  |  |  |  | inactive |  |  |  | 
COc1ccc(/C=C/C(=O)c2ccc(O)cc2)cc1OC | 14% | 64.3% | 26.5 µM | 38.3% | inactive | inactive | 87.9% | inactive | fractional inhibitory concentration index (FICI) [12]: 0.25; fractional inhibitory concentration index (FICI) [13]: 0.25
COc1ccc(C(=O)/C=C/c2cccc(N(C)C)c2)c(OC)c1OC |  |  |  |  | inactive |  |  |  | 
COc1ccc(/C=C/C(=O)c2ccc(O)cc2)c(OC)c1 | 17.3% | 62.7% | 29.1 µM | 24.1% | inactive | inactive | 89.6% | inactive | FICI [2]: 0.25; fractional inhibitory concentration index (FICI) [9]: 0.25
C=CCOc1ccccc1C(=O)/C=C/c1ccc(OCC(=O)O)cc1 | 14.7% | 79.9% | 16.9 µM | 46.2% | inactive | inactive | 87.1% | inactive | inhibition [17]: Dose-dependent effect; inhibition [18]: Dose-dependent effect; fractional inhibitory concentration index (FICI) [19]: 0.25; FICI [6]: 0.25

From ChEMBL document CHEMBL2157969, “Chalcone inhibitors of the NorA efflux pump in Staphylococcus aureus whole cells and enriched everted membrane vesicles” (Bioorg Med Chem, 2012)
